Data set [1] relates to Human immunodeficiency virus 1. Description: Antiviral activity against HIV 1 NL4-3 infected in human TZM cells expressing GFP assessed as reduction in LTR-activated GFP expression preincubated for 24 hrs followed by viral infection and measured after 48 hrs. It counts as functional, organism-based. Conditions: Human immunodeficiency virus 1, NL4-3, TZM. The procedure, abridged:
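TZM-GFP cells were seeded at 1×10^4 per well. After 24 h they were given increasing compound concentrations for 24 h, then infected with HIV-1 NL4-3 (MOI = 1) for 48 h. GFP-positive cells were counted versus DMSO control. EC50 came from a log(inhibitor) vs normalized response, variable-slope fit, calculated per independent experiment and averaged. Duplicate wells, ≥2 experiments, mean ± SD.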

The nature of data set [2]: Cytotoxicity against human TZM cells expressing GFP assessed as reduction in cell viability after 72 hrs by XTT assay. It counts as cell-based. The procedure, abridged: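 TZM-GFP cells were seeded at 1×10^4 per well and exposed continuously to increasing compound concentrations for 72 h. Viable cells were measured by XTT. CC50 came from a log(inhibitor) vs normalized response, variable-slope fit, averaged across independent experiments. Duplicate wells, ≥2 experiments, mean ± SD.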

Data set [3] in a line: Half life in human liver microsomes at 1 uM in presence of NADPH preincubated for 15 mins followed by NADPH addition and measured up to 60 mins by LC-MS/MS analysis. The note with it: time 15-75 min. It counts as ADME, Microsome. The procedure, abridged:
(§1)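 Compound at 1 µM final was preincubated 15 min at 37 °C with human or mouse liver microsomes (0.5 mg/mL protein) and 1 mM MgCl2 in 0.1 M potassium phosphate, pH 7.4. The reaction was started with 1 mM NADPH at 37 °C and sampled at 0, 5, 15, 30 and 60 min. Samples were quenched in acetonitrile/0.1% formic acid with internal standard; t1/2 was determined by LC-MS/MS. A no-NADPH control ran in parallel. Done in duplicate.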

Data set [4] can be described thus: Half life in mouse liver microsomes at 1 uM in presence of NADPH preincubated for 15 mins followed by NADPH addition and measured up to 60 mins by LC-MS/MS analysis. Type of data set: ADME, Microsome. The note with it: time 15-75 min. The procedure, abridged: as §1
Data set [5] deals with Human immunodeficiency virus 1. The data set can be described thus: Antiviral activity against HIV 1 NL4-3 infected in human TZM cells expressing GFP assessed as inhibition LTR-activated GFP expression at 2 uM preincubated for 24 hrs followed by viral infection and measured after 48 hrs relative to control. It counts as functional. The note with it: Human immunodeficiency virus 1, NL4-3, TZM, time 72 hrs. The procedure, abridged:
(§2)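 TZM-GFP cells were seeded at 1×10^4 per well. After 24 h, medium was replaced with compound at a single concentration. After a further 24 h, cells were infected with HIV-1 NL4-3 (MOI = 1) and incubated 48 h. GFP-positive cells were counted by imaging and expressed as % inhibition of LTR-driven GFP versus compound-free DMSO control. Run in duplicate, at least two independent experiments.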

The subject of data set [6] is Human immunodeficiency virus 1. The data set can be described thus: Antiviral activity against HIV 1 NL4-3 infected in human TZM cells expressing GFP assessed as inhibition LTR-activated GFP expression at 20 uM preincubated for 24 hrs followed by viral infection and measured after 48 hrs relative to control. Conditions: Human immunodeficiency virus 1, NL4-3, TZM, time 72 hrs. Type of data set: functional. The procedure, abridged: as §2

Regarding `COc1ccc2[nH]cc(CC(=O)N[C@@H](Cc3ccccc3)C(=O)N(C)c3ccc(Cl)cc3)c2c1`, the EC50 in data set [1] was determined as 0.31 µM. Further, the CC50 at 72 h in data set [2] is over 50 µM. Moreover, the half-life at 1 µM came to 1.8 min in data set [3] and 0.6 min in data set [4].

With `CN(C(=O)[C@H](Cc1ccccc1)NC(=O)Cc1c[nH]c2ccc(O)cc12)c1ccc(F)cc1`, in data set [1], the EC50 turned out to be 0.46 µM. The CC50 at 72 h in data set [2] was over 50 µM.

Take `COc1ccc2[nH]cc(CC(=O)N[C@@H](Cc3ccccc3)C(=O)N(C)c3ccccc3)c2c1`: the EC50 in data set [1] was 0.56 µM. For the same molecule, the CC50 at 72 h in data set [2] turned out to be 48 µM. In addition, the results for the half-life at 1 µM in data set [3] and in data set [4] were 1.2 min and 0.5 min, respectively.

Consider `CN(C(=O)[C@H](Cc1ccccc1)NC(=O)Cc1c[nH]c2ccc(O)cc12)c1cccc(Cl)c1`, for which the EC50 in data set [1] came out at 0.31 µM. For the same molecule, in data set [2], the CC50 at 72 h was over 100 µM.

`COc1ccc2[nH]cc(CC(=O)N[C@@H](Cc3ccccc3)C(=O)N(C)c3ccc(F)cc3)c2c1`: in data set [1], the EC50 was found to be 0.57 µM. In addition, in data set [2], the CC50 at 72 h was over 50 µM.

As for `CN(C(=O)[C@H](Cc1ccccc1)NC(=O)Cc1c[nH]c2ccc(O)cc12)c1cccc(Br)c1`, the EC50 in data set [1] came out at 0.38 µM. In addition, in data set [2], the CC50 at 72 h is over 100 µM.

Consider `CN(C(=O)[C@H](Cc1ccccc1)NC(=O)Cc1c[nH]c2ccc(O)cc12)c1cccc(C(F)(F)F)c1`, for which the EC50 in data set [1] is 0.48 µM. For the same molecule, in data set [2], the CC50 at 72 h came to 65 µM.

With `COc1ccc2[nH]cc(CC(=O)N[C@@H](Cc3ccccc3)C(=O)N(C)c3ccc(C)cc3)c2c1`, the EC50 in data set [1] stood at 0.28 µM. Besides, the CC50 at 72 h in data set [2] was over 50 µM.

Regarding `CN(C(=O)[C@H](Cc1ccccc1)NC(=O)Cn1cnc2c1c(=O)n(C)c(=O)n2C)c1ccc(F)cc1`, the CC50 at 72 h in data set [2] is over 50 µM. Further, the inhibition at 2 µM in data set [5] stood at 14%. Besides, in data set [6], the inhibition at 20 µM is 85%.

Regarding `Cc1ccc(N(C)C(=O)[C@H](Cc2ccccc2)NC(=O)Cn2cnc3c2c(=O)n(C)c(=O)n3C)cc1`, the CC50 at 72 h in data set [2] is over 50 µM. Further, the inhibition at 2 µM in data set [5] was 18%. The inhibition at 20 µM in data set [6] was found to be 98%.

`CN(C(=O)[C@H](Cc1ccccc1)NC(=O)Cn1cnc2c1c(=O)n(C)c(=O)n2C)c1ccc(Cl)cc1`: in data set [2], the CC50 at 72 h was over 50 µM. For the same molecule, the inhibition at 2 µM in data set [5] is 6%. Besides, in data set [6], the inhibition at 20 µM is 96%.

`CN(C(=O)[C@H](Cc1ccccc1)NC(=O)Cc1c[nH]c2ccc(O)cc12)c1cccc(F)c1`: in data set [1], the EC50 was 0.32 µM. In addition, in data set [2], the cytotoxic concentration (CC50) at 72 h is 47 µM.

As for `COc1ccc2[nH]cc(CC(=O)N[C@@H](Cc3ccccc3)C(=O)N(C)c3cccc(F)c3)c2c1`, in data set [1], the EC50 worked out at 0.99 µM. The cytotoxic concentration (CC50) at 72 h in data set [2] is over 50 µM.

On to `CN(C(=O)[C@H](Cc1ccccc1)NC(=O)Cn1cnc2c1c(=O)n(C)c(=O)n2C)c1cccc(F)c1`, for which the CC50 at 72 h in data set [2] is over 50 µM. Also, in data set [5], the inhibition at 2 µM is 1%. In addition, the inhibition at 20 µM in data set [6] is 67%.

In the case of `CN(C(=O)[C@H](Cc1ccccc1)NC(=O)Cn1cnc2c1c(=O)n(C)c(=O)n2C)c1cccc(Cl)c1`, the CC50 at 72 h in data set [2] is over 50 µM. In data set [5], the inhibition at 2 µM is 0%. Moreover, the inhibition at 20 µM in data set [6] amounted to 71%.

With `CN(C(=O)[C@H](Cc1ccccc1)NC(=O)Cn1cnc2c1c(=O)n(C)c(=O)n2C)c1ccccc1`, the CC50 at 72 h in data set [2] was over 50 µM. For the same molecule, in data set [5], the inhibition at 2 µM was 10%. Also, the inhibition at 20 µM in data set [6] is 94%. Besides, the values for the half-life at 1 µM in data set [3] and in data set [4] were 4.7 min and 1.2 min, respectively.

Turning to `CCN(C(=O)[C@H](Cc1ccccc1)NC(=O)Cn1cnc2c1c(=O)n(C)c(=O)n2C)c1ccccc1`, the CC50 at 72 h in data set [2] is over 50 µM. Moreover, the inhibition at 2 µM in data set [5] was 0%. In addition, the inhibition at 20 µM in data set [6] turned out to be 94%.

(Values after ChEMBL document CHEMBL4706536, “Novel HIV-1 capsid-targeting small molecules of the PF74 binding site” (Eur J Med Chem, 2020).)
